# Measured values published in ChEMBL document CHEMBL3808313, “Comparing the efficacy of photodynamic and sonodynamic therapy in non-melanoma and melanoma skin cancer” (Bioorg Med Chem, 2016).
# Calls of active or inactive are those of the source. The rule behind the calls is not given here.
# Tests used:
# [1] = tested on: A-431; assay: Cytotoxicity against human A431 cells assessed as reduction in cell viability at 2 uM preincubated for 4 hrs followed by 5 J/cm'-2 red light irradiation measured after 24 hrs by MTT assay relative to control; format: functional; conditions: A-431, light or radiation study
# Method in brief: (§1)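 A431 squamous carcinoma cells were seeded and incubated with ALA (1 or 2 μM) for 4 h. They were then exposed to either red light (630 nm ± 15 nm) or ultrasound. Viability was read by MTT assay 24 h after treatment.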
# [2] = tested on: A-431; assay: Cytotoxicity against human A431 cells assessed as reduction in cell viability at 1 uM preincubated for 4 hrs followed by 90 J/cm'-2 ultrasound irradiation measured after 24 hrs by MTT assay; format: functional, cell-based; method in brief: as §1
# [3] = tested on: A-431; assay: Cytotoxicity against human A431 cells assessed as reduction in cell viability at 1 uM preincubated for 4 hrs followed by 5 J/cm'-2 red light irradiation measured after 24 hrs by MTT assay; format: functional, cell-based; method in brief: as §1
# [4] = tested on: A-431; assay: Cytotoxicity against human A431 cells assessed as reduction in cell viability at 2 uM preincubated for 4 hrs followed by 90 J/cm'-2 ultrasound irradiation measured after 24 hrs by MTT assay relative to control; format: functional; conditions: A-431, light or radiation study; method in brief: as §1
# [5] = tested on: Mus musculus; assay: Toxicity in topically dosed SCID mouse xenografted ectopically with human A431 cells assessed as reduction in body weight pretreated for 4 hrs via Metvix cream followed by 220 J/cm'-2 ultrasound irradiation measured on day 7 post dosing; format: organism-based, A-431; conditions: in vivo, topical_or_ocular
# [6] = tested on: A-431; assay: Antitumor activity against human A431 cells ectopically xenografted in topically dosed SCID mouse assessed as tumor growth pretreated for 4 hrs via Metvix cream followed by 40 J/cm'-2 red light irradiation measured on day 7 post dosing relative to control; format: functional
# [7] = tested on: A-431; assay: Antitumor activity against human A431 cells ectopically xenografted in topically dosed SCID mouse assessed as tumor growth treated for 4 hrs via Metvix cream measured on day 7 post dosing relative to control; format: functional
# [8] = tested on: Mus musculus; assay: Toxicity in topically dosed SCID mouse xenografted ectopically with human A431 cells assessed as reduction in body weight pretreated for 4 hrs via Metvix cream followed by 40 J/cm'-2 red light irradiation measured on day 7 post dosing; format: organism-based, A-431; conditions: in vivo, topical_or_ocular
# [9] = tested on: A-431; assay: Antitumor activity against human A431 cells ectopically xenografted in topically dosed SCID mouse assessed as tumor growth pretreated for 4 hrs via Metvix cream followed by 220 J/cm'-2 ultrasound irradiation measured on day 7 post dosing relative to control; format: functional
# [10] = Induction of ROS generation in EtOH/H2O solution assessed as reduction in DPBF absorbance at 0.5 uM preincubated with compound followed by white light irradiation for 30 mins by UV-visible spectrometric analysis relative to control; format: physicochemical; parameters: scale not given: the % may be the effect or the level left; conditions: 0.5 h
# [11] = Induction of ROS generation in EtOH/H2O solution assessed as reduction in DPBF absorbance at 0.5 uM preincubated with compound followed by ultrasound irradiation for 30 mins by UV-visible spectrometric analysis relative to control; format: physicochemical; parameters: scale not given: the % may be the effect or the level left; conditions: 0.5 h
# [12] = tested on: HeLa; assay: Cytotoxicity against human HeLa cells assessed as reduction in cell viability at 0.5 uM preincubated for 3 hrs followed by 45 J/cm'-2 ultrasound irradiation for 30 sec measured after 24 hrs by MTT assay relative to control; format: functional; conditions: light or radiation study
# [13] = Cytotoxicity against mouse B16-F10-luc2 cells assessed as reduction in cell viability at 0.5 uM preincubated for 3 hrs followed by 45 J/cm'-2 ultrasound irradiation for 30 sec measured after 24 hrs by MTT assay relative to control; format: functional; conditions: B16-F10-luc2, light or radiation study
# [14] = Antitumor activity against mouse B16-F10-luc2 cells ectopically xenografted in nude mouse assessed as tumor growth at 100 uM pretreated with compound followed by ultrasound irradiation measured on day 4 post dosing relative to control; format: functional
# [15] = Cytotoxicity against mouse B16-F10-luc2 cells assessed as reduction in cell viability at 0.5 uM preincubated for 3 hrs followed by 11.4 J/cm'-2 white light irradiation for 30 sec measured after 24 hrs by MTT assay relative to control; format: functional; conditions: B16-F10-luc2, light or radiation study
# [16] = Antitumor activity against mouse B16-F10-luc2 cells ectopically xenografted in nude mouse assessed as tumor growth at 100 uM pretreated with compound followed by ultrasound irradiation measured up to 6 days post dosing relative to control; format: functional
# [17] = tested on: Mus musculus; assay: Toxicity in nude mouse xenografted ectopically with mouse B16-F10-Luc2 cells assessed as reduction in body weight at 100 uM pretreated with compound followed by ultrasound irradiation measured up to 6 days post dosing relative to control; format: organism-based; conditions: in vivo
# [18] = tested on: RIF-1; assay: Cytotoxicity against mouse RIF1 cells assessed as reduction in cell viability at 0.5 uM preincubated for 3 hrs followed by ultrsound irradiation through 3.4 to 6.8 mm guinea pig skin barrier by MTT assay; format: functional, cell-based
# [19] = tested on: HeLa; assay: Cytotoxicity against human HeLa cells assessed as reduction in cell viability at 0.5 uM preincubated for 3 hrs followed by 11.4 J/cm'-2 white light irradiation for 30 sec measured after 24 hrs by MTT assay relative to control; format: functional; conditions: light or radiation study
# [20] = Antitumor activity against mouse B16-F10-luc2 cells ectopically xenografted in nude mouse assessed as tumor growth at 100 uM pretreated with compound followed by white light irradiation measured on day 4 post dosing relative to control; format: functional
# [21] = Cytotoxicity against mouse RIF1 cells assessed as reduction in cell viability at 0.5 uM preincubated for 3 hrs followed by 90 J/cm'-2 ultrasound irradiation for 60 sec measured after 24 hrs by MTT assay relative to control; format: functional; conditions: RIF-1, light or radiation study
# [22] = Cytotoxicity against mouse RIF1 cells assessed as reduction in cell viability at 0.5 uM preincubated for 3 hrs followed by 45 J/cm'-2 ultrasound irradiation for 30 sec measured after 24 hrs by MTT assay relative to control; format: functional; conditions: RIF-1, light or radiation study
# [23] = tested on: HeLa; assay: Cytotoxicity against human HeLa cells assessed as reduction in cell viability at 0.5 uM preincubated for 3 hrs followed by 22.8 J/cm'-2 white light irradiation for 60 sec measured after 24 hrs by MTT assay relative to control; format: functional; conditions: light or radiation study
# [24] = tested on: HeLa; assay: Cytotoxicity against human HeLa cells assessed as reduction in cell viability at 0.5 uM preincubated for 3 hrs followed by 90 J/cm'-2 ultrasound irradiation for 60 sec measured after 24 hrs by MTT assay relative to control; format: functional; conditions: light or radiation study
# [25] = Cytotoxicity against mouse RIF1 cells assessed as reduction in cell viability at 0.5 uM preincubated for 3 hrs followed by 22.8 J/cm'-2 white light irradiation for 60 sec measured after 24 hrs by MTT assay relative to control; format: functional; conditions: RIF-1, light or radiation study
# [26] = tested on: Mus musculus; assay: Toxicity in nude mouse xenografted ectopically with mouse B16-F10-Luc2 cells assessed as reduction in body weight at 100 uM pretreated with compound followed by white light irradiation measured up to 6 days post dosing relative to control; format: organism-based; conditions: in vivo
# [27] = tested on: RIF-1; assay: Cytotoxicity against mouse RIF1 cells assessed as reduction in cell viability at 0.5 uM preincubated for 3 hrs followed by white light irradiation through 3.4 to 6.8 mm guinea pig skin barrier by MTT assay; format: functional, cell-based
# [28] = Cytotoxicity against mouse B16-F10-luc2 cells assessed as reduction in cell viability at 0.5 uM preincubated for 3 hrs followed by 22.8 J/cm'-2 white light irradiation for 60 sec measured after 24 hrs by MTT assay relative to control; format: functional; conditions: B16-F10-luc2, light or radiation study
# [29] = Cytotoxicity against mouse RIF1 cells assessed as reduction in cell viability at 0.5 uM preincubated for 3 hrs followed by 11.4 J/cm'-2 white light irradiation for 30 sec measured after 24 hrs by MTT assay relative to control; format: functional; conditions: RIF-1, light or radiation study
# [30] = Cytotoxicity against mouse B16-F10-luc2 cells assessed as reduction in cell viability at 0.5 uM preincubated for 3 hrs followed by 90 J/cm'-2 ultrasound irradiation for 60 sec measured after 24 hrs by MTT assay relative to control; format: functional; conditions: B16-F10-luc2, light or radiation study
compound,measurement,setting,value
NCC(=O)CCC(=O)O [AMINOLEVULINIC ACID],inhibition at 2 µM,[1],43%
same,inhibition,[2],Active
same,inhibition,[3],Active
same,inhibition at 2 µM,[4],31%
COC(=O)CCC(=O)CN [METHYL AMINOLEVULINATE],Activity,[5],Non-toxic
same,Activity,[6],22%
same,Activity,[7],90%
same,Activity,[8],Non-toxic
same,Activity,[9],11%
C=CC1=C(C)c2cc3[nH]c(cc4nc(cc5[nH]c(cc1n2)c(C)c5CCC(=O)O)C(CCC(=O)O)=C4C)c(C)c3C=C [PROTOPORPHYRIN],Activity,[10],60%
same,Activity,[11],17%
O=C([O-])c1c(Cl)c(Cl)c(Cl)c(Cl)c1-c1c2cc(I)c(=O)c(I)c-2oc2c(I)c([O-])c(I)cc12.[Na+].[Na+] [ROSE BENGAL SODIUM],inhibition at 0.5 µM,[12],50%
same,inhibition at 0.5 µM,[13],25%
same,Activity,[14],120%
same,inhibition at 0.5 µM,[15],7%
same,Activity,[16],400%
same,Activity,[17],Non-toxic
same,inhibition,[18],Active
same,inhibition at 0.5 µM,[19],50%
same,Activity,[10],Active
same,Activity,[20],400%
same,inhibition at 0.5 µM,[21],50%
same,inhibition at 0.5 µM,[22],50%
same,Activity,[11],Active
same,inhibition at 0.5 µM,[23],50%
same,inhibition at 0.5 µM,[24],50%
same,inhibition at 0.5 µM,[25],50%
same,Activity,[26],Non-toxic
same,inhibition,[27],inactive
same,inhibition at 0.5 µM,[28],18%
same,inhibition at 0.5 µM,[29],50%
same,inhibition at 0.5 µM,[30],40%
